Measured values gathered from unrelated publications.
Lines come from different studies, so protocols differ.
Observed: metabolic stability

| Structure (SMILES) | host | medium | tested at | time | pH | quantity | result |
| --- | --- | --- | --- | --- | --- | --- | --- |
| Cc1ncc2n1-c1ccc(Cl)cc1C(c1ccccc1F)=NC2 | male CD-1 mouse | liver microsomes | 1 µM |  |  | microsomal CLint | > 250 µL/min/mg |
| Cc1cc(Cl)c(Cl)cc1NC(=O)c1ccc(N2CCNCC2)c(C#N)c1 | CD-1 mouse | liver microsomes | 1 µM | 1 h | pH 7.4 | scaled CLint | 1.74 L/h/kg |
| Cc1nc([C@@](C)(CC2CC2)NC(=O)c2cc(OCC(F)(F)F)c(C3CC3)cn2)no1 | mouse | hepatocytes |  |  |  | hepatocyte CLint | 27 µL/min/10⁶ cells |
| Cc1nc2c(=O)n(C)c(=O)nc-2n(C)n1 | mouse | liver microsomes |  |  |  | microsomal CLint | < 7.4 µL/min/mg |
| Cc1ccc(F)c2cc(C(=O)N[C@@H]3CCC[C@H](N4CC[C@H](N(C)S(C)(=O)=O)C4)C3)[nH]c12 | mouse | hepatocytes | 0.5 µM | 1 h |  | scaled CLint | 43.3 L/h/kg |
| C[C@H]1COCCN1c1nc(NCc2cccnc2C(F)(F)F)c2cccnc2n1 | mouse | hepatocytes |  |  |  | hepatocyte CLint | 8.9 µL/min/10⁶ cells |
| NC(=O)[C@@H]1CC(F)(F)CN1C(=O)c1ccc(N2CC(F)(F)C2)c(OCC2CC2)n1 | mouse | hepatocytes |  |  |  | hepatocyte CLint | 59 µL/min/10⁶ cells |
| Cc1cc(C)nc(Nc2ncc(C(=O)NCCc3c(C)[nH]c4ccccc34)cn2)c1 | mouse | liver microsomes | 1 µM |  |  | microsomal CLint | 148 µL/min/mg |
